Results published in ChEMBL document CHEMBL4680175, “Sulfonamide-based ring-fused analogues for CAN508 as novel carbonic anhydrase inhibitors endowed with antitumor activity: Design, synthesis, and in vitro biological evaluation” (Eur J Med Chem, 2020).
Calls of active or inactive are those of the source. The rule behind the calls is not given here.

Experiments:
DU-145 = assay: Antitumor activity against human DU-145 cells assessed as cell growth inhibition at 10 uM incubated for 48 hrs by sulforhodamine B assay; format: functional; conditions: read-out: GI
In short: (§1)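 NCI Drug Evaluation Branch protocol: primary single-dose screen at 10 μM across a 57-line human cancer panel. Drug exposure is 48 h. Cell growth and viability are read by sulforhodamine B assay. Data are given as a mean graph of percent growth of treated cells and reported as percentage growth inhibition (GI%).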

CAKI-1 = assay: Antitumor activity against human CAKI-1 cells assessed as cell growth inhibition at 10 uM incubated for 48 hrs by sulforhodamine B assay; format: functional; conditions: read-out: GI; in short: as §1
MOLT-4 = assay: Antitumor activity against human MOLT4 cells assessed as cell growth inhibition at 10 uM incubated for 48 hrs by sulforhodamine B assay; format: functional; conditions: read-out: GI; in short: as §1
U-251 = assay: Antitumor activity against human U251 cells assessed as cell growth inhibition at 10 uM incubated for 48 hrs by sulforhodamine B assay; format: functional; conditions: read-out: GI
In short: (§2)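 NCI one-dose screen: 57-cell-line panel exposed at 10 μM for 48 h, Drug Evaluation Branch protocol. Growth and viability read by sulforhodamine B; data given as percent growth inhibition from the mean-graph of percent growth of treated cells.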

OVCAR-8 = assay: Antitumor activity against human OVCAR-8 cells assessed as cell growth inhibition at 10 uM incubated for 48 hrs by sulforhodamine B assay; format: functional; conditions: read-out: GI; in short: as §1
HOP-62 = assay: Antitumor activity against human HOP62 cells assessed as cell growth inhibition at 10 uM incubated for 48 hrs by sulforhodamine B assay; format: functional; conditions: read-out: GI; in short: as §1
RPMI-8226 = assay: Antitumor activity against human RPMI8226 cells assessed as cell growth inhibition at 10 uM incubated for 48 hrs by sulforhodamine B assay; format: functional; conditions: read-out: GI; in short: as §1
SNB-75 = assay: Antitumor activity against human SNB-75 cells assessed as cell growth inhibition at 10 uM incubated for 48 hrs by sulforhodamine B assay; format: functional; conditions: read-out: GI; in short: as §2
Carbonic anhydrase 2 = Carbonic anhydrase 2 (Homo sapiens, UniProt P00918); assay: Inhibition of recombinant human carbonic anhydrase 2 preincubated with enzyme for 15 mins by phenol red dye based stopped flow CO2 hydrase assay
IGROV-1 = assay: Antitumor activity against human IGROV1 cells assessed as cell growth inhibition at 10 uM incubated for 48 hrs by sulforhodamine B assay; format: functional; conditions: read-out: GI; in short: as §1
LOX IMVI = assay: Antitumor activity against human LOX IMVI cells assessed as cell growth inhibition at 10 uM incubated for 48 hrs by sulforhodamine B assay; format: functional; conditions: read-out: GI; in short: as §1
HCT-116 = assay: Antitumor activity against human HCT116 cells assessed as cell growth inhibition at 10 uM incubated for 48 hrs by sulforhodamine B assay; format: functional; conditions: read-out: GI; in short: as §1
SK-MEL-2 = assay: Antitumor activity against human SK-MEL-2 cells assessed as cell growth inhibition at 10 uM incubated for 48 hrs by sulforhodamine B assay; format: functional; conditions: read-out: GI; in short: as §1
NCI-H460 = assay: Antitumor activity against human NCI-H460 cells assessed as cell growth inhibition at 10 uM incubated for 48 hrs by sulforhodamine B assay; format: functional; conditions: read-out: GI; in short: as §1
BT-549 = assay: Antitumor activity against human BT-549 cells assessed as cell growth inhibition at 10 uM incubated for 48 hrs by sulforhodamine B assay; format: functional; conditions: read-out: GI; in short: as §1
MCF7 = assay: Antitumor activity against human MCF7 cells assessed as cell growth inhibition at 10 uM incubated for 48 hrs by sulforhodamine B assay; format: functional; conditions: read-out: GI; in short: as §1
NCI-H522 = assay: Antitumor activity against human NCI-H522 cells assessed as cell growth inhibition at 10 uM incubated for 48 hrs by sulforhodamine B assay; format: functional; conditions: read-out: GI; in short: as §1
Malme-3M = assay: Antitumor activity against human MALME-3M cells assessed as cell growth inhibition at 10 uM incubated for 48 hrs by sulforhodamine B assay; format: functional; conditions: read-out: GI; in short: as §1
SN12C = assay: Antitumor activity against human SN12C cells assessed as cell growth inhibition at 10 uM incubated for 48 hrs by sulforhodamine B assay; format: functional; conditions: read-out: GI; in short: as §1
NCI-H226 = assay: Antitumor activity against human NCI-H226 assessed as cell growth inhibition at 10 uM incubated for 48 hrs by sulforhodamine B assay; format: functional; conditions: read-out: GI; in short: as §1
K562 = assay: Antitumor activity against human K562 cells assessed as cell growth inhibition at 10 uM incubated for 48 hrs by sulforhodamine B assay; format: functional; conditions: read-out: GI; in short: as §1
UO-31 = assay: Antitumor activity against human UO-31 cells assessed as cell growth inhibition at 10 uM incubated for 48 hrs by sulforhodamine B assay; format: functional; conditions: read-out: GI; in short: as §2
T47D = assay: Antitumor activity against human T-47D cells assessed as cell growth inhibition at 10 uM incubated for 48 hrs by sulforhodamine B assay; format: functional; conditions: read-out: GI; in short: as §2
MDA-MB-468 = assay: Antitumor activity against human MDA-MB-468 cells assessed as cell growth inhibition at 10 uM incubated for 48 hrs by sulforhodamine B assay; format: functional; conditions: read-out: GI; in short: as §1
OVCAR-3 = assay: Antitumor activity against human OVCAR-3 cells assessed as cell growth inhibition at 10 uM incubated for 48 hrs by sulforhodamine B assay; format: functional; conditions: read-out: GI; in short: as §1
MDA-MB-231 = assay: Antitumor activity against human MDA-MB-231/ATCC cells assessed as cell growth inhibition at 10 uM incubated for 48 hrs by sulforhodamine B assay; format: functional; conditions: read-out: GI; in short: as §1
SF-539 = assay: Antitumor activity against human SF539 cells assessed as cell growth inhibition at 10 uM incubated for 48 hrs by sulforhodamine B assay; format: functional; conditions: read-out: GI; in short: as §1
[1] = biological target: Cyclin-dependent kinase 2/cyclin E1 (Homo sapiens, UniProt P24941); assay: Inhibition of CDK2/cyclin E (unknown origin) expressed in baculovirus infected Sf21 insect cells using histone H1 as substrate in presence of [gamma33P]ATP
Carbonic anhydrase 9 = Carbonic anhydrase 9 (Homo sapiens, UniProt Q16790); assay: Inhibition of recombinant human carbonic anhydrase 9 preincubated with enzyme for 15 mins by phenol red dye based stopped flow CO2 hydrase assay
Hs-578T = assay: Antitumor activity against human HS 578T cells assessed as cell growth inhibition at 10 uM incubated for 48 hrs by sulforhodamine B assay; format: functional; conditions: read-out: GI; in short: as §1
Carbonic anhydrase 12 = Carbonic anhydrase 12 (Homo sapiens, UniProt O43570); assay: Inhibition of recombinant human carbonic anhydrase 12 preincubated with enzyme for 15 mins by phenol red dye based stopped flow CO2 hydrase assay
HOP-92 = assay: Antitumor activity against human HOP92 cells assessed as cell growth inhibition at 10 uM incubated for 48 hrs by sulforhodamine B assay; format: functional; conditions: read-out: GI; in short: as §1
SF-268 = assay: Antitumor activity against human SF268 cells assessed as cell growth inhibition at 10 uM incubated for 48 hrs by sulforhodamine B assay; format: functional; conditions: read-out: GI; in short: as §1
KM12 = assay: Antitumor activity against human KM12 cells assessed as cell growth inhibition at 10 uM incubated for 48 hrs by sulforhodamine B assay; format: functional; conditions: read-out: GI; in short: as §1
SK-MEL-5 = assay: Antitumor activity against human SK-MEL-5 cells assessed as cell growth inhibition at 10 uM incubated for 48 hrs by sulforhodamine B assay; format: functional; conditions: read-out: GI; in short: as §1
NCI/ADR-RES = assay: Antitumor activity against human NCI/ADR-RES cells assessed as cell growth inhibition at 10 uM incubated for 48 hrs by sulforhodamine B assay; format: functional, cell-based; in short: as §1
CCRF-CEM = assay: Antitumor activity against human CCRF-CEM cells assessed as cell growth inhibition at 10 uM incubated for 48 hrs by sulforhodamine B assay; format: functional; conditions: read-out: GI; in short: as §1
NCI-H322M = assay: Antitumor activity against human NCI-H322M cells assessed as cell growth inhibition at 10 uM incubated for 48 hrs by sulforhodamine B assay; format: functional; conditions: read-out: GI; in short: as §1
RXF 393 = assay: Antitumor activity against human RXF 393 cells assessed as cell growth inhibition at 10 uM incubated for 48 hrs by sulforhodamine B assay; format: functional; conditions: read-out: GI; in short: as §1

Carbonic anhydrase 12, sequence (O43570 whole entry): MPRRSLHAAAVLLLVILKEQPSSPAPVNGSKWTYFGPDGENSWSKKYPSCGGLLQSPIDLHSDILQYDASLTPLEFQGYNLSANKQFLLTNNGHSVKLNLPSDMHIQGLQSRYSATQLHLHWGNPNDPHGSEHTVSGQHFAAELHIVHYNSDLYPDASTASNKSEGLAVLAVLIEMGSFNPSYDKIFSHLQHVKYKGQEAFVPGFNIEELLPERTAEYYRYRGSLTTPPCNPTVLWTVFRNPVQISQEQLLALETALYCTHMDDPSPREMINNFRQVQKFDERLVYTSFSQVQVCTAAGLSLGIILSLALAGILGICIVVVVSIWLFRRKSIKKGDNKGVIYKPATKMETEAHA

Structure (SMILES)	inhibition of growth at 10 µM (DU-145) [%]	inhibition of growth at 10 µM (CAKI-1) [%]	inhibition of growth at 10 µM (MOLT-4) [%]	inhibition of growth at 10 µM (U-251) [%]	inhibition of growth at 10 µM (OVCAR-8) [%]	inhibition of growth at 10 µM (HOP-62) [%]	inhibition of growth at 10 µM (RPMI-8226) [%]	inhibition of growth at 10 µM (SNB-75) [%]	Ki (Carbonic anhydrase 2) [nM]	inhibition of growth at 10 µM (IGROV-1) [%]	inhibition of growth at 10 µM (LOX IMVI) [%]	inhibition of growth at 10 µM (HCT-116) [%]	inhibition of growth at 10 µM (SK-MEL-2) [%]	inhibition of growth at 10 µM (NCI-H460) [%]	inhibition of growth at 10 µM (BT-549) [%]	inhibition of growth at 10 µM (MCF7) [%]	inhibition of growth at 10 µM (NCI-H522) [%]	inhibition of growth at 10 µM (Malme-3M) [%]	inhibition of growth at 10 µM (SN12C) [%]	inhibition of growth at 10 µM (NCI-H226) [%]	also measured
N#Cc1c(-c2ccc(Br)cc2)nc2c(/N=N/c3ccc(S(N)(=O)=O)cc3)c(N)nn2c1N	67	47	98	59	53	48	114	43	885	59	71	75	57	63	26	68	61	42	54	34	inhibition of growth at 10 µM (K562): 64%; inhibition of growth at 10 µM (UO-31): 41%; inhibition of growth at 10 µM (T47D): 68%; inhibition of growth at 10 µM (MDA-MB-468): 76%; inhibition of growth at 10 µM (OVCAR-3): 45%; inhibition of growth at 10 µM (MDA-MB-231): 59%; inhibition of growth at 10 µM (SF-539): 61%; IC50 [1]: > 12500 nM; Ki (Carbonic anhydrase 9): 65.7 nM; inhibition of growth at 10 µM (Hs-578T): 55%; Ki (Carbonic anhydrase 12): 43.2 nM; inhibition of growth at 10 µM (HOP-92): 69%; inhibition of growth at 10 µM (SF-268): 44%; inhibition of growth at 10 µM (KM12): 48%; inhibition of growth at 10 µM (SK-MEL-5): 54%; Activity (NCI/ADR-RES): inactive; inhibition of growth at 10 µM (CCRF-CEM): 104%; inhibition of growth at 10 µM (NCI-H322M): 25%; inhibition of growth at 10 µM (RXF 393): 58%
Cc1ccc(-c2nc3c(/N=N/c4ccc(S(N)(=O)=O)cc4)c(N)nn3c(N)c2C#N)cc1	65	59	96	68	56	57	116	51	638	63	78	86	73	72	44	72	71	51	67	35	inhibition of growth at 10 µM (K562): 80%; inhibition of growth at 10 µM (UO-31): 31%; inhibition of growth at 10 µM (T47D): 66%; inhibition of growth at 10 µM (MDA-MB-468): 94%; inhibition of growth at 10 µM (OVCAR-3): 76%; inhibition of growth at 10 µM (MDA-MB-231): 60%; inhibition of growth at 10 µM (SF-539): 69%; IC50 [1]: 11600 nM; Ki (Carbonic anhydrase 9): 44.3 nM; inhibition of growth at 10 µM (Hs-578T): 61%; Ki (Carbonic anhydrase 12): 48.8 nM; inhibition of growth at 10 µM (HOP-92): 80%; inhibition of growth at 10 µM (SF-268): 65%; inhibition of growth at 10 µM (KM12): 71%; inhibition of growth at 10 µM (SK-MEL-5): 152%; Activity (NCI/ADR-RES): inactive; inhibition of growth at 10 µM (CCRF-CEM): 88%; inhibition of growth at 10 µM (NCI-H322M): 34%; inhibition of growth at 10 µM (RXF 393): 72%
Nc1nn2cc(-c3ccccc3)[nH]c2c1/N=N/c1ccc(S(N)(=O)=O)cc1	57	96	86	61	63	58	94	99	75.4	85	83	77	68	80	41	54	69	74	80	47	inhibition of growth at 10 µM (K562): 67%; inhibition of growth at 10 µM (UO-31): 81%; inhibition of growth at 10 µM (T47D): 57%; inhibition of growth at 10 µM (MDA-MB-468): 67%; inhibition of growth at 10 µM (OVCAR-3): 53%; inhibition of growth at 10 µM (MDA-MB-231): 80%; inhibition of growth at 10 µM (SF-539): 80%; IC50 [1]: > 25000 nM; Ki (Carbonic anhydrase 9): 38.1 nM; inhibition of growth at 10 µM (Hs-578T): 95%; Ki (Carbonic anhydrase 12): 30.6 nM; inhibition of growth at 10 µM (HOP-92): 74%; inhibition of growth at 10 µM (SF-268): 63%; inhibition of growth at 10 µM (KM12): 67%; inhibition of growth at 10 µM (SK-MEL-5): 73%; Activity (NCI/ADR-RES): inactive; inhibition of growth at 10 µM (CCRF-CEM): 80%; inhibition of growth at 10 µM (NCI-H322M): 63%; inhibition of growth at 10 µM (RXF 393): 93%
